Results reported in ChEMBL document CHEMBL3627606, “Development of Novel, CNS Penetrant Positive Allosteric Modulators for the Metabotropic Glutamate Receptor Subtype 1 (mGlu1), Based on an N-(3-Chloro-4-(1,3-dioxoisoindolin-2-yl)phenyl)-3-methylfuran-2-carboxamide Scaffold, That Potentiate Wild Type and Mutant mGlu1 Receptors Found in …” (J Med Chem, 2015).

Key:
[1] = test system: Plasma; assay: Fraction unbound in human plasma; assay type: ADME, cell-free
[2] = test system: Plasma; assay: Fraction unbound in rat plasma; assay type: ADME, cell-free
[3] = biological target: Cytochrome P450 2D6 (Homo sapiens, UniProt P10635); assay: Inhibition of CYP2D6 in human liver microsomes by LC-MS/MS analysis; assay type: ADME
[4] = biological target: Cytochrome P450 3A4 (Homo sapiens, UniProt P08684); assay: Inhibition of CYP3A4 in human liver microsomes by LC-MS/MS analysis; assay type: ADME
[5] = test system: Mus musculus; assay: Toxicity in C57BL/6 mouse assessed as seizure activity at 100 mg/kg, ip administered as single dose measured for 3 hrs; assay type: organism-based; settings: in vivo
Method in brief: (§1)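 Male C57Bl/6 mice (25−30 g) dosed ip in 10% Tween 80 at 10 mL/kg: the mGlu5 ago-PAM at 1 or 3 mg/kg, the mGlu1 PAMs at 100 mg/kg. Behaviour was monitored continuously for 3 h and scored on a modified Racine scale (0−5).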

[6] = Half life in Sprague-Dawley rat at 0.2 mg/kg, iv by LC-MS/MS analysis; settings: in vivo
[7] = Plasma clearance in Sprague-Dawley rat at 0.2 mg/kg, iv by LC-MS/MS analysis
[8] = Mean residence time in Sprague-Dawley rat at 0.2 mg/kg, iv by LC-MS/MS analysis; settings: in vivo
[9] = Plasma concentration in Sprague-Dawley rat at 0.2 mg/kg, iv after 0.25 hrs by LC-MS/MS analysis
[10] = test system: Rattus norvegicus; assay: Volume of distribution at steady state in Sprague-Dawley rat at 0.2 mg/kg, iv by LC-MS/MS analysis; settings: in vivo
[11] = Drug concentration in Sprague-Dawley rat brain at 0.2 mg/kg, iv after 0.25 hrs by LC-MS/MS analysis; settings: read-out: Drug uptake
[12] = Ratio of drug level in brain to plasma of Sprague-Dawley rat at 0.2 mg/kg, iv after 0.25 hrs by LC-MS/MS analysis; settings: read-out: BPR
[13] = test system: Mus musculus; assay: Toxicity in C57BL/6 mouse assessed as seizure activity at 1 mg/kg, ip administered as single dose measured after 5 mins; assay type: organism-based; settings: in vivo; method in brief: as §1
[14] = test system: Mus musculus; assay: Toxicity in C57BL/6 mouse assessed as seizure activity at 1 or 3 mg/kg, ip administered as single dose measured after 5 mins; settings: in vivo
[15] = biological target: T1, Metabotropic glutamate receptor 1 (Homo sapiens, UniProt Q13255); assay: Negative allosteric modulation of human mGlu1 receptor in HEK293 cells assessed as potentiation of glutamate-induced calcium mobiliztion by Fluo-4AM dye based fluorescence analysis; assay type: functional, cell-based
Target sequence in this assay (Q13255 whole entry): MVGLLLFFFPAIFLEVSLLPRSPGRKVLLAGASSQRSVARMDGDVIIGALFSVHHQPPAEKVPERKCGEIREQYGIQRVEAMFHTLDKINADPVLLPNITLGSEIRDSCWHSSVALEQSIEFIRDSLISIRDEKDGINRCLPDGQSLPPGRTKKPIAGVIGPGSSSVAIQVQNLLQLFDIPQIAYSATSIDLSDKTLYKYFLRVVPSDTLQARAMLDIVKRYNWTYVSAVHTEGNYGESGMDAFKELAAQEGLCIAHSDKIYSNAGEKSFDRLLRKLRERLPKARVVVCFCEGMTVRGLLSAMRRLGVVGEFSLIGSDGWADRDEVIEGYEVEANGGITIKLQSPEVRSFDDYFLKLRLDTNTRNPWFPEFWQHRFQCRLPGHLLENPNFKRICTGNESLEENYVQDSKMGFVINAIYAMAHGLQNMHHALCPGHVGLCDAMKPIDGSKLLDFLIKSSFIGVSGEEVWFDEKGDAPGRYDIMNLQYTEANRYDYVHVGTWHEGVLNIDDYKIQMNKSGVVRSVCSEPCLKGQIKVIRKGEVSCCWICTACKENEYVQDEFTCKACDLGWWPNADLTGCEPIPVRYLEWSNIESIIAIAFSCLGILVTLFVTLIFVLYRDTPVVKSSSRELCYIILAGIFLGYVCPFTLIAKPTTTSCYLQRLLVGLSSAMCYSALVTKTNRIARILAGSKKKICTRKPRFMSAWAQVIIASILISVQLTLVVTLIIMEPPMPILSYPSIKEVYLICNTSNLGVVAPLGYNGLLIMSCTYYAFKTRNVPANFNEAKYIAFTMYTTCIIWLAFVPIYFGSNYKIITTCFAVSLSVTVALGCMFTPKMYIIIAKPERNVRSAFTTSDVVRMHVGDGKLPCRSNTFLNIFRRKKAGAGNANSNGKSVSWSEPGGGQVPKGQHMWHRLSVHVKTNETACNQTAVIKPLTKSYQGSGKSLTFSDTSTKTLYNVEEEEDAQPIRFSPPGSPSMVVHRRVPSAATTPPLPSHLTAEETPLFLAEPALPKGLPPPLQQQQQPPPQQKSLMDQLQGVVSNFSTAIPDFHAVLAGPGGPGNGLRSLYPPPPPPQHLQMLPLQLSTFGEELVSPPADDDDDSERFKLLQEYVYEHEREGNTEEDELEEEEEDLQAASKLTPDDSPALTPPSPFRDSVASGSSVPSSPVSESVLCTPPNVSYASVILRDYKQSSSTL

[16] = biological target: T1, Metabotropic glutamate receptor 1; assay: Positive allosteric modulation of human mGlu1 receptor in HEK293 cells assessed as potentiation of glutamate-induced calcium mobiliztion by Fluo-4AM dye based fluorescence analysis; assay type: functional, cell-based; settings: read-out: EC50
Target sequence in this assay (Q13255 whole entry): as above

[17] = biological target: Metabotropic glutamate receptor 1 (Rattus norvegicus, UniProt P23385); assay: Positive allosteric modulation of rat mGlu1 receptor assessed as potentiation of glutamate-induced calcium mobiliztion by cell based assay; assay type: functional
Method in brief: (§2)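 Rat mGlu1 WT calcium mobilization concentration-response curves. EC50 and % Glu Max were derived from the curves.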

[18] = test system: Plasma; assay: Metabolic stability in human plasma; assay type: ADME, cell-free
Method in brief: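 Compound incubated at 10 μM in rat or human plasma at 37 °C. Samples taken at 0 and 4 h were analysed by mass spectrometry for parent and metabolites.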

[19] = test system: Plasma; assay: Metabolic stability in rat plasma; assay type: ADME, cell-free
[20] = biological target: T2, Cytochrome P450 1A2 (Homo sapiens, UniProt P05177); assay: Inhibition of CYP1A2 in human liver microsomes by LC-MS/MS analysis; assay type: ADME
T2 sequence (P05177 whole entry): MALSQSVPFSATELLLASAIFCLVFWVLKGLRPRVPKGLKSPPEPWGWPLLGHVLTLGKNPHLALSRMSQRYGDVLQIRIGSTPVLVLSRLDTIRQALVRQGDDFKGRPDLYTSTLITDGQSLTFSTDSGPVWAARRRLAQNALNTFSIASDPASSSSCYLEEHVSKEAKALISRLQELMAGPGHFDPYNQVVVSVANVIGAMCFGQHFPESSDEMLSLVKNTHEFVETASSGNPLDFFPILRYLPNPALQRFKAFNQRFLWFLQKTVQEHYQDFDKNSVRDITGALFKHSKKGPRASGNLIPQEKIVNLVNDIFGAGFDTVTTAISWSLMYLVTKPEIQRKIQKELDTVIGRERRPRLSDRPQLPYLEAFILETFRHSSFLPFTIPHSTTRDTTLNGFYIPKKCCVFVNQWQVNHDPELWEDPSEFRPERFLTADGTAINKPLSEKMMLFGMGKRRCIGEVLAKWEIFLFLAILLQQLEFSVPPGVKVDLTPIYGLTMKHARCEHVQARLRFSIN

[21] = biological target: Cytochrome P450 2C9 (Homo sapiens, UniProt P11712); assay: Inhibition of CYP2C9 in human liver microsomes by LC-MS/MS analysis; assay type: ADME
[22] = test system: Hippocampus; assay: Toxic epileptiform activity in C57BL/6 mouse CA3 region of hippocampus assessed as frequency of spike activity at 50 uM by electrophysiolgy method (reference value: 0.94 +/- 0.06 Hz); assay type: toxicity, tissue-based
Method in brief: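 Mouse hippocampal slices with extracellular recording from the CA3 pyramidal cell body layer. Compound (10 μM) or DHPG (50 μM) was bath-applied, and the frequency of spontaneous spikes was compared with baseline. n = 6 per agent, paired t test.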

[23] = biological target: T1, Metabotropic glutamate receptor 1; assay: Positive allosteric modulation of human mGlu1 receptor in HEK293 cells assessed as potentiation of glutamate-induced calcium mobiliztion by Fluo-4AM dye based fluorescence analysis relative to glutamate; assay type: functional, cell-based
Target sequence in this assay (Q13255 19-1194 limits assumed): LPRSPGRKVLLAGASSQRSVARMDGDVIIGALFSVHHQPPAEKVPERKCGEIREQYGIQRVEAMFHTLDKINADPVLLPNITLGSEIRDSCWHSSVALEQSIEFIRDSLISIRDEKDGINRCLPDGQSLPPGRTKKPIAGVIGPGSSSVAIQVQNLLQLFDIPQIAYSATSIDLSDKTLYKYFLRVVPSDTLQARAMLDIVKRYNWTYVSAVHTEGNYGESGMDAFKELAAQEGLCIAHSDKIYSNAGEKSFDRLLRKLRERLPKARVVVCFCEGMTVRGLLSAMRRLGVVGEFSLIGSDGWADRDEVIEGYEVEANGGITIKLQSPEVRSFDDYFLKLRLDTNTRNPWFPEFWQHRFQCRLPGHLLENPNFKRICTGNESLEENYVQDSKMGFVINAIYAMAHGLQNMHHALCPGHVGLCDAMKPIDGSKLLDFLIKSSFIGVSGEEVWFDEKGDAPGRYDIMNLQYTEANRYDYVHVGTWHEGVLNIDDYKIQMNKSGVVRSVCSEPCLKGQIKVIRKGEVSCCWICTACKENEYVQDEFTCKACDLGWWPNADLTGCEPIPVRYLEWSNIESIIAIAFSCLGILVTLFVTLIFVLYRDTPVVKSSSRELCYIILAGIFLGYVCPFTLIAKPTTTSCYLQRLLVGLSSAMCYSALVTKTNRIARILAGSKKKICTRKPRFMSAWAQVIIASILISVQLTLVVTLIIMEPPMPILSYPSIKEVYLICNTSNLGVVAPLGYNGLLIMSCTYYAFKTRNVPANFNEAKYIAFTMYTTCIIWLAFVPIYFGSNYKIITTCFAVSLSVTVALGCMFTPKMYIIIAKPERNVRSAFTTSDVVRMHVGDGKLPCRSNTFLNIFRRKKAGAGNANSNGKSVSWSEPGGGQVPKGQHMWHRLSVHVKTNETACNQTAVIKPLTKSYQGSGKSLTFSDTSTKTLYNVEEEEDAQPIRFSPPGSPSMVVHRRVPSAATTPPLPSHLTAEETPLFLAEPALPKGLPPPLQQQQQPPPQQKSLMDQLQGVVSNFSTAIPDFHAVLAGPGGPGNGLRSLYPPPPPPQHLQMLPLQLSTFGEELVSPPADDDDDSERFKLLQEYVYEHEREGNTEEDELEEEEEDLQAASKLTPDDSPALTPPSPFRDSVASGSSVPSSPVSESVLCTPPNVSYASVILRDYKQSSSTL

[24] = biological target: T3, Metabotropic glutamate receptor 4 (Homo sapiens, UniProt Q14833); assay: Positive allosteric modulation of human mGlu4 receptor assessed as potentiation of glutamate-induced calcium mobiliztion by cell based assay; assay type: functional
[25] = biological target: Metabotropic glutamate receptor 1 (Rattus norvegicus) (UniProt P23385); assay: Positive allosteric modulation of rat mGlu1 receptor assessed as potentiation of glutamate-induced calcium mobiliztion by cell based assay relative to glutamate; assay type: functional; method in brief: as §2
[26] = biological target: T1, Metabotropic glutamate receptor 1; assay: Positive allosteric modulation of human mGlu1 receptor in HEK293 cells assessed as potentiation of glutamate-induced calcium mobiliztion at 10 uM by Fluo-4AM dye based fluorescence analysis; assay type: functional, cell-based
Target sequence in this assay (Q13255 19-1194 limits assumed): as above

[27] = biological target: T1, Metabotropic glutamate receptor 1; assay: Agonist activity at human mGlu1 receptor in HEK293 cells assessed as calcium mobilization at 10 uM by Fluo-4AM dye based fluorescence analysis; assay type: functional, cell-based
Target sequence in this assay (Q13255 19-1194 limits assumed): as above

[28] = biological target: Metabotropic glutamate receptor 2 (Homo sapiens) (UniProt Q14416); assay: Positive allosteric modulation of mGlu2 receptor (unknown origin) assessed as potentiation of glutamate-induced response by cell-based assay
Method in brief: (§3)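 Selectivity counterscreen at the other mGlu subtypes using the standard fold-shift paradigm. Compound was tested at 10 μM against the glutamate concentration-response curve, and the shift of that curve was read.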

[29] = biological target: Metabotropic glutamate receptor 3 (Homo sapiens) (UniProt Q14832); assay: Positive allosteric modulation of mGlu3 receptor (unknown origin) assessed as potentiation of glutamate-induced response by cell-based assay; method in brief: as §3
[30] = biological target: Metabotropic glutamate receptor 5 (Homo sapiens) (UniProt P41594); assay: Positive allosteric modulation of mGlu5 receptor (unknown origin) assessed as potentiation of glutamate-induced response by cell-based assay; method in brief: as §3
[31] = biological target: Metabotropic glutamate receptor 6 (Homo sapiens) (UniProt O15303); assay: Positive allosteric modulation of mGlu6 receptor (unknown origin) assessed as potentiation of glutamate-induced response by cell-based assay; method in brief: as §3
[32] = biological target: Metabotropic glutamate receptor 7 (Homo sapiens) (UniProt Q14831); assay: Positive allosteric modulation of mGlu7 receptor (unknown origin) assessed as potentiation of glutamate-induced response by cell-based assay; method in brief: as §3
[33] = biological target: Metabotropic glutamate receptor 8 (Homo sapiens) (UniProt O00222); assay: Positive allosteric modulation of mGlu8 receptor (unknown origin) assessed as potentiation of glutamate-induced response by cell-based assay; method in brief: as §3
[34] = Intrinsic clearance in human liver microsomes at 1 uM by LC-MS/MS analysis; assay type: ADME; settings: read-out: CLH
[35] = test system: Plasma; assay: Drug metabolism in human plasma assessed as 5-chloro-2-(2-chloro-4-(3-methylfuran-2-carboxamido)phenylcarbamoyl)benzoic acid level at 10 uM after 4 hrs by mass spectrometry; assay type: ADME, cell-free
[36] = test system: Plasma; assay: Drug metabolism in human plasma assessed as 4-chloro-2-(2-chloro-4-(3-methylfuran-2-carboxamido)phenylcarbamoyl)benzoic acid level at 10 uM after 4 hrs by mass spectrometry; assay type: ADME, cell-free
[37] = test system: Plasma; assay: Drug metabolism in human plasma assessed as N-(4-amino-3-chlorophenyl)-3-methylfuran-2-carboxamide level at 10 uM after 4 hrs by mass spectrometry; assay type: ADME, cell-free
[38] = test system: Plasma; assay: Drug metabolism in rat plasma assessed as 4-chloro-2-(2-chloro-4-(3-methylfuran-2-carboxamido)phenylcarbamoyl)benzoic acid level at 10 uM after 4 hrs by mass spectrometry; assay type: ADME, cell-free
[39] = test system: Plasma; assay: Drug metabolism in rat plasma assessed as 5-chloro-2-(2-chloro-4-(3-methylfuran-2-carboxamido)phenylcarbamoyl)benzoic acid level at 10 uM after 4 hrs by mass spectrometry; assay type: ADME, cell-free
[40] = test system: Plasma; assay: Drug metabolism in rat plasma assessed as N-(4-amino-3-chlorophenyl)-3-methylfuran-2-carboxamide level at 10 uM after 4 hrs by mass spectrometry; assay type: ADME, cell-free
[41] = test system: Brain; assay: Drug concentration in C57BL/6 mouse brain at 100 mg/kg, ip administered as single dose; assay type: ADME, organism-based; settings: in vivo, read-out: Drug uptake
[42] = biological target: T3, Metabotropic glutamate receptor 4; assay: Positive allosteric modulation of human mGlu4 receptor assessed as potentiation of glutamate-induced calcium mobiliztion by cell based assay relative to PHCCC

Sequence of Cytochrome P450 2D6 (P10635 whole entry): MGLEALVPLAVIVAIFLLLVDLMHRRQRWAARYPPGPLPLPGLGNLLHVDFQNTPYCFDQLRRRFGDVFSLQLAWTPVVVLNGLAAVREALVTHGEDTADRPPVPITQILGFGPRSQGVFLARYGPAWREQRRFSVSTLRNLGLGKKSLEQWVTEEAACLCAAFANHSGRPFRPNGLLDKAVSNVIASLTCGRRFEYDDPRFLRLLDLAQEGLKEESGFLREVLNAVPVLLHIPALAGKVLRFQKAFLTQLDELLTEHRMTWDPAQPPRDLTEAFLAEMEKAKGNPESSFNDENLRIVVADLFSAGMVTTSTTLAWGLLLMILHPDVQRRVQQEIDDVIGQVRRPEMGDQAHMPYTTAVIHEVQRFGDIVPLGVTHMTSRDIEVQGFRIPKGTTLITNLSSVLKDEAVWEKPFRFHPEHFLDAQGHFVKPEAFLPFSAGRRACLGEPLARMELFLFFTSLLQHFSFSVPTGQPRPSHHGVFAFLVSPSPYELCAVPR
T3 sequence (Q14833 whole entry): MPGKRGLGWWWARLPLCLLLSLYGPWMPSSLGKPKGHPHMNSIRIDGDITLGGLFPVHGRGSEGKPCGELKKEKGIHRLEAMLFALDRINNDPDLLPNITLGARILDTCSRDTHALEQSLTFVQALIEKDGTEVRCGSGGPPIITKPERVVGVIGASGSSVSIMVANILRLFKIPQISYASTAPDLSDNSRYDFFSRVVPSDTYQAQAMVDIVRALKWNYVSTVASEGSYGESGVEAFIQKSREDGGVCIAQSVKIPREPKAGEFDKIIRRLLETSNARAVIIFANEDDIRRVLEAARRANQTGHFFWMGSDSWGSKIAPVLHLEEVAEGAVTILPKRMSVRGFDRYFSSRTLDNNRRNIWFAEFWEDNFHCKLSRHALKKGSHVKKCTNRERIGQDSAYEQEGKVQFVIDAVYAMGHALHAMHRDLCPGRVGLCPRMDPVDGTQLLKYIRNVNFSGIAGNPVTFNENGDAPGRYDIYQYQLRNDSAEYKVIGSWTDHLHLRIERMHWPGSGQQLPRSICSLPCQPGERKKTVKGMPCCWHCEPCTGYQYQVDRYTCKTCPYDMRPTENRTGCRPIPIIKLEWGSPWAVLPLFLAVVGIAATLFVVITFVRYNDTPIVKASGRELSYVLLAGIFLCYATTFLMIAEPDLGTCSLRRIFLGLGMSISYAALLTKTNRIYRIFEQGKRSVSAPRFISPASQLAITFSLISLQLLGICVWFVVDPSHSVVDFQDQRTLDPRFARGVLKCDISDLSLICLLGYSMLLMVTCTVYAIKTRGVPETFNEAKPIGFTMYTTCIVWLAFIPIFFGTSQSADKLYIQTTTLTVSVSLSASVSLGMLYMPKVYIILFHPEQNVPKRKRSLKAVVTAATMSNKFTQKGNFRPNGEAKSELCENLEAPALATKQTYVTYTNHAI
Sequence of Cytochrome P450 3A4 (P08684 whole entry): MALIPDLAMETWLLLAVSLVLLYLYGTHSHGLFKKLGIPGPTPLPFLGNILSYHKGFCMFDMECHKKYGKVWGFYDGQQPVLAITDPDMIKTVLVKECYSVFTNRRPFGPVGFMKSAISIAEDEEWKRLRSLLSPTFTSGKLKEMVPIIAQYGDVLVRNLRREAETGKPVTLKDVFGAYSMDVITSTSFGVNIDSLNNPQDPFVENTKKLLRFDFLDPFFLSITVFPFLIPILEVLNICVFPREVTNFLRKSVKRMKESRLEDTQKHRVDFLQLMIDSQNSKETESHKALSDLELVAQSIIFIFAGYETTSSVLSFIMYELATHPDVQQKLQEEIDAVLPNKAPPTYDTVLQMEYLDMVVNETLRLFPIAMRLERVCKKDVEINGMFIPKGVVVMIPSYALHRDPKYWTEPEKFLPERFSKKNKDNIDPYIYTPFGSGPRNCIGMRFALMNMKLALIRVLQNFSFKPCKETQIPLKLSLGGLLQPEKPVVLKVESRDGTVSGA
Sequence of Cytochrome P450 2C9 (P11712 whole entry): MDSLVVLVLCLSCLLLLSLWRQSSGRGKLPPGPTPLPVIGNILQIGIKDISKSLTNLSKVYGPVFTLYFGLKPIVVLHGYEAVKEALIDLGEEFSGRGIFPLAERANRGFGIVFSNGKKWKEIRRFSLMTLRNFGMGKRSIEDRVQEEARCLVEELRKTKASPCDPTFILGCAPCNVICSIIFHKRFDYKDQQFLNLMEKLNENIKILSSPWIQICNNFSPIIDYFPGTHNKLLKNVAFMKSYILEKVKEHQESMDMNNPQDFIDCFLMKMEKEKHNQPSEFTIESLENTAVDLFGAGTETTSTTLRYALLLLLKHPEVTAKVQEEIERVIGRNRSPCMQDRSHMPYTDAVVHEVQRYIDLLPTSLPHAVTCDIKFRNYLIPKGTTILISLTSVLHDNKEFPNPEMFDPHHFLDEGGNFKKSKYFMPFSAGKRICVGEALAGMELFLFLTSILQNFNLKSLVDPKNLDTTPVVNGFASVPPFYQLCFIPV

O=C(Nc1nc(C(F)(F)F)co1)C1c2ccccc2Oc2ccccc21
Fu [1]: 0.014 | Fu [2]: 0.003 | IC50 [3]: > 30000 nM | IC50 [4]: > 30000 nM | Activity [5]: Non-toxic | half-life [6]: 54 min | clearance [7]: 35 mL/min/kg | MRT [8]: 50 min | concentration at 0.25 h [9]: 276 ng/mL | Vdss [10]: 1.34 L/kg | concentration at 0.25 h [11]: 81 ng/mL | Kp at 0.25 h [12]: 0.29

C[C@@H](NC(=O)c1ccc(C#Cc2cccc(F)c2)cn1)C(C)(C)O
Activity [13]: Toxic | Activity [14]: Toxic

CC1(C)C2C(=O)N(c3ccc(NC(=O)c4ccccn4)cc3Cl)C(=O)C21 (stereo not drawn)
IC50 [15]: 140 nM

O=C(Nc1ccc(N2C(=O)c3cccc(Cl)c3C2=O)c(Cl)c1)c1ncccc1Cl
EC50 ([16]; hek293): 390 nM | EC50 [17]: 356 nM | Stability [18]: Unstable | Stability [19]: Unstable | IC50 [20]: > 30000 nM | IC50 [21]: > 30000 nM | IC50 [3]: > 30000 nM | IC50 [4]: > 30000 nM | concentration at 0.25 h [9]: 336 ng/mL | concentration at 0.25 h [11]: 284 ng/mL

N[C@H](C(=O)O)c1cc(O)cc(O)c1
Activity [22]: 13.8 Hz

Cc1ccoc1C(=O)Nc1ccc(N2C(=O)c3ccc(Cl)cc3C2=O)c(Cl)c1
EC50 [16]: 80.9 nM | %max [23]: 94% | EC50 ([24]; read-out: EC50): 2250 nM | EC50 ([24]; read-out: pEC50 (converted)): 2290 nM | EC50 [17]: 113 nM | %max [25]: 107% | fold change (FC) [26]: 8.3 | Activity [27]: < 20% | fold change (FC) [28]: 2 | fold change (FC) [29]: 2 | fold change (FC) [30]: 2 | fold change (FC) [31]: 2 | fold change (FC) [32]: 2 | fold change (FC) [33]: 2 | CLint scaled at 1 µM [34]: 2.9 mL/min/kg | Stability [18]: Unstable | Stability [19]: Unstable | IC50 [20]: > 30000 nM | IC50 [21]: > 30000 nM | IC50 [3]: > 30000 nM | IC50 [4]: > 30000 nM | Drug metabolism [35]: metabolite_detected | Drug metabolism [36]: metabolite_detected | Drug metabolism [37]: metabolite_detected | Drug metabolism [38]: metabolite_detected | Drug metabolism [39]: metabolite_detected | Drug metabolism [40]: metabolite_detected | Activity [5]: Non-toxic | concentration [41]: 1400 nM | half-life [6]: 91.1 min | clearance [7]: 33 mL/min/kg | MRT [8]: 53.5 min | concentration at 0.25 h [9]: 173 ng/mL | Vdss [10]: 1.76 L/kg | concentration at 0.25 h [11]: 108 ng/mL | Kp at 0.25 h [12]: 0.63 | %max [42]: 89%
